Assay results: ChEMBL document CHEMBL3232828, “A potential CARB-pharmacophore for antineoplastic activity: part 1” (2014)

Tests used:
Type in all cases: functional
LoVo [1] = assay: Cytotoxicity against hormone-independent human LoVo cells at 4 mM after 12 hrs by CCK-8 assay
Method in brief: (§1)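 For LoVo colorectal adenocarcinoma cells, cultured in DMEM supplemented with FBS and penicillin-streptomycin (37 °C, 5% CO2), 2.5 × 10^4 cells/well were plated 12 h ahead, then treated 12 h. Read-out: CCK-8 (10% in serum-free medium, 3 h), absorbance 450 nm. Percent viability = 100 × (S−B)/(K−B) using blank and control wells.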

LoVo [2] = assay: Cytotoxicity against hormone-independent human LoVo cells at 8 mM after 12 hrs by CCK-8 assay; method in brief: as §1
A549 [3] = assay: Cytotoxicity against hormone-independent human A549 cells at 8 mM after 12 hrs by CCK-8 assay
Method in brief: (§2)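 A549 adherent cells in DMEM with FBS and penicillin-streptomycin at 37 °C, 5% CO2. Seeded at 1 × 10^4 cells/well and attached for 12 h. Compound applied for 12 h, followed by 3 h in serum-free medium with 10% CCK-8. OD at 450 nm. Viability expressed as 100 × (S−B)/(K−B) relative to untreated cells.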

MCF7 [4] = assay: Cytotoxicity against hormone-dependent human MCF7 cells at 4 mM after 12 hrs by CCK-8 assay
Method in brief: (§3)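 MCF-7 monolayers grown in DMEM plus FBS and penicillin-streptomycin (37 °C, 5% CO2), plated 5 × 10^4 cells/well 12 h before dosing. Exposure 12 h at the listed concentration. Viability measured by WST-8 (CCK-8) reduction: 10% CCK-8 in serum-free medium, 3 h, absorbance 450 nm. Viability% = 100 × (sample−blank)/(control−blank).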

LoVo [5] = assay: Cytotoxicity against hormone-independent human LoVo cells at 2 mM after 12 hrs by CCK-8 assay; method in brief: as §1
MCF7 [6] = assay: Cytotoxicity against hormone-dependent human MCF7 cells at 6 mM after 12 hrs by CCK-8 assay; method in brief: as §3
A549 [7] = assay: Cytotoxicity against hormone-independent human A549 cells at 6 mM after 12 hrs by CCK-8 assay; method in brief: as §2
HeLa [8] = assay: Cytotoxicity against hormone-dependent human HeLa cells at 4 mM after 12 hrs by CCK-8 assay
Method in brief: (§4)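 HeLa cells (adherent) in F-12K medium with fetal bovine serum and penicillin-streptomycin, 37 °C, 5% CO2. Seeded at 1 × 10^4 cells/well and allowed to form a monolayer for 12 h. Treated 12 h at the stated concentration. Medium then replaced with serum-free medium containing 10% CCK-8 for 3 h. OD read at 450 nm. Viability% = 100 × (S−B)/(K−B) against blank and untreated control.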

HeLa [9] = assay: Cytotoxicity against hormone-dependent human HeLa cells at 8 mM after 12 hrs by CCK-8 assay; method in brief: as §4
A549 [10] = assay: Cytotoxicity against hormone-independent human A549 cells at 2 mM after 12 hrs by CCK-8 assay; method in brief: as §2
HeLa [11] = assay: Cytotoxicity against hormone-dependent human HeLa cells at 6 mM after 12 hrs by CCK-8 assay; method in brief: as §4
A549 [12] = assay: Cytotoxicity against hormone-independent human A549 cells at 4 mM after 12 hrs by CCK-8 assay; method in brief: as §2
HeLa [13] = assay: Cytotoxicity against hormone-dependent human HeLa cells at 2 mM after 12 hrs by CCK-8 assay; method in brief: as §4
LoVo [14] = assay: Cytotoxicity against hormone-independent human LoVo cells at 6 mM after 12 hrs by CCK-8 assay; method in brief: as §1
MCF7 [15] = assay: Cytotoxicity against hormone-dependent human MCF7 cells at 2 mM after 12 hrs by CCK-8 assay; method in brief: as §3
MCF7 [16] = assay: Cytotoxicity against hormone-dependent human MCF7 cells at 8 mM after 12 hrs by CCK-8 assay; method in brief: as §3
K562 [17] = assay: Cytotoxicity against human K562 cells at 2 mM after 12 hrs by CCK-8 assay
Method in brief: (§5)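 Suspension K562 cells maintained in RPMI 1640 with FBS and penicillin-streptomycin at 37 °C, 5% CO2. Seeded at 2 × 10^4 cells/well and exposed 12 h at the given concentration. Then incubated 3 h with 10% CCK-8 in serum-free medium. OD 450 nm. Viability% = 100 × (S−B)/(K−B) versus blank and untreated control.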

K562 [18] = assay: Cytotoxicity against human K562 cells at 6 mM after 12 hrs by CCK-8 assay; method in brief: as §5
K562 [19] = assay: Cytotoxicity against human K562 cells at 4 mM after 12 hrs by CCK-8 assay; method in brief: as §5
K562 [20] = assay: Cytotoxicity against human K562 cells at 8 mM after 12 hrs by CCK-8 assay; method in brief: as §5

SMILES	Activity (LoVo [1])	Activity (LoVo [2])	Activity (A549 [3])	Activity (MCF7 [4])	Activity (LoVo [5])	Activity (MCF7 [6])	Activity (A549 [7])	Activity (HeLa [8])	Activity (HeLa [9])	Activity (A549 [10])	Activity (HeLa [11])	Activity (A549 [12])	Activity (HeLa [13])	Activity (LoVo [14])	Activity (MCF7 [15])	Activity (MCF7 [16])	Activity (K562 [17])	Activity (K562 [18])	Activity (K562 [19])	Activity (K562 [20])
OCC1(O)SC[C@@H](O)C(O)C1O (single isomer, unassigned)	25%	42%	55%	7%	28%	3%	46%	30%	51%	44%	48%	44%	28%	32%	3%	2%				
O[C@@H]1[C@@H](O)[C@H](O)[C@]2(CO2)[C@@H](O)[C@H]1O		24%	26%	46%		53%	20%		7%		2%			5%	22%	66%	6%	26%	20%	36%
OC[C@H]1SC(O)[C@H](O)[C@@H](O)[C@@H]1O (stereo not given in full)	54%	88%	97%	25%	28%	40%	96%	90%	98%	79%	99%	96%	70%	85%	17%	49%	6%	94%	45%	98%
OC[C@@]12CO[C@H](O1)[C@H](O)[C@@H](O)[C@H]2O	7%	12%	7%	2%	9%	5%	5%	4%	3%	23%		4%	4%	13%	6%	3%				
